hiPSC survival = enhancers of single-cell hiPSC survival, primary screen, ATPlite luminescence; 100% = ROCK inhibitor wells, 0% = DMSO; survival enhancement, % at 20 µM; actives 0.044% (n = 360,000); in the data active = survival enhancement above about 18%;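 note: cells exposed to compounds for 16 hours before the ATP read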
Rev-erbA mod = modulators of Rev-erb alpha DNA binding, primary screen, biochemical, FITC-DNA, fluorescence polarization, uHTS. Nuclear receptor subfamily 1 group D member 1 (Homo sapiens), P20393. actives 0.79% (n = 370,000). Rev-erbα–FITC-DNA binding, 90 min. activity, % at 10 µM;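 active = activity above about 14%, limit read from the data; passing the limit was not always enough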;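 note: 0% = DMSO wells with 35 nM protein and 100% = DMSO wells with 750 nM protein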
Target sequence (P20393 whole entry, looked up): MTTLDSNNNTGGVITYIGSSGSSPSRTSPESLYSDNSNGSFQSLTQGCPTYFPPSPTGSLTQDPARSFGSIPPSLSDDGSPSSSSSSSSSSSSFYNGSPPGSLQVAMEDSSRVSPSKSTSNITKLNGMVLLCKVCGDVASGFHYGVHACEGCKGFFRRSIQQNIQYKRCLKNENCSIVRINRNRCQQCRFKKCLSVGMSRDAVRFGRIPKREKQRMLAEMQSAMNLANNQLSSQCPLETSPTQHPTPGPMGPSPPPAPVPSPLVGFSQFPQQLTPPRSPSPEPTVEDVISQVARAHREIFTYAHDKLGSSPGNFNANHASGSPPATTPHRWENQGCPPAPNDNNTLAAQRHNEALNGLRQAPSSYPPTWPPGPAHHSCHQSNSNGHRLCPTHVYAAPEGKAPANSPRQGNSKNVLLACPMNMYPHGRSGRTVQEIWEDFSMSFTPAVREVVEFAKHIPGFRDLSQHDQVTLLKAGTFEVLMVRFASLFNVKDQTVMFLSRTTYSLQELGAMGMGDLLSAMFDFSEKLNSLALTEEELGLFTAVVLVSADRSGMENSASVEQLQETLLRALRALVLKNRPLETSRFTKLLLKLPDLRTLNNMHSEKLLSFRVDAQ
T cruzi repl = inhibitors of intracellular T. cruzi growth, primary screen, luminescence, NIH3T3 host cells | T. cruzi beta-gal in NIH3T3, 90 h | inhibition, % (no concentration beside the values) | actives 1.4% (n = 300,000) | AID 1885, 2009;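 active = mean inhibition across valid replicates above about 55%, limit read from the data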;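 note: signal also drops with host cell toxicity which is not excluded here; 0% = plate median of DMSO wells and 100% = zero luminescence signal; higher percent means less beta-gal luminescence so fewer parasites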
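Read-out: Parasite load inhibition, % | Test system: Mouse NIH/3T3 fibroblasts infected with β-gal-expressing T. cruzi Tulahuen C4 | Amount: 5,000 cells/well | Medium: DMEM, 2% fetal bovine serum | Signal: GalScreen β-gal luminescence, detergent lysis, 60 min | Timing: 3 h attach, ≥90 h co-culture | Also added: Tulahuen C4 trypomastigotes, 5000/well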
H9c2 TAG inh = inhibitors of triacylglycerol accumulation, primary screen, cell-based, uHTS, fluorescence, H9c2. H9c2 cells, Nile Red lipid (TAG) fluorescence; cells loaded with 200 µM oleic acid. inhibition, % at 12.5 µM. actives 0.66% (n = 230,000). AID 651582, 2012;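 active = pattern-corrected inhibition of lipid staining of at least 50% with the nuclear-stain viability signal not falling by more than 50%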;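 note: 0% = DMSO wells and 100% = triacsin C control wells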
PG9 binder = binders of HIV-1 gp120 antibody PG9, primary screen, biochemical, TR-FRET. TR-FRET gp120-PG9 antibody binding. inhibition, % at 6.7 µM. actives 0.43% (n = 360,000); in the data active = inhibition above about 8.5%
beta cell repl = inducers of MIN6 beta-cell proliferation, primary screen, ATP luminescence, uHTS | MIN6 cells proliferation, ATPlite luminescence, 48 h; cells starved in 0.2% serum; 100% = growth in 10% serum | proliferation, % at 10 µM | actives 0.29% (n = 330,000) | AID 2380, 2010;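 active = compounds whose signal lies at least 3.5 SD above the mean of all wells on their plate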;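 note: 0% = DMSO-treated cells in low-serum medium and 100% = 10% serum control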
* = called active by the depositor; . = no result shown. In the library only some 2.9% were active in any assay of this set; here they are far more common.

SMILES	hiPSC survival	Rev-erbA mod	T cruzi repl	H9c2 TAG inh	PG9 binder	beta cell repl
C/C=C(\C)CN1CCC(n2nccc2NC(=O)c2ccc(OC)cc2)CC1	0	4	66*	14	-2	-2
NC(=S)Nc1cccc2[nH]ccc12	0	-1	64*	-4	-5	-1
Cc1cccc(OCCn2c(=O)sc3ccccc32)c1	4	7	.	.	0	-3
CCc1cc2cccc(C)c2nc1SCC(=O)Nc1cc(C)on1	0	9	-2	-1	4	-3
CCN(CCNC(=O)C1CCCN(Cc2nc(-c3ccc(OC)cc3)oc2C)C1)c1ccccc1 (centres undefined)	-1	-7	62*	.	0	-5
COc1cc(-c2cc(O)c(-c3ccc4ccccc4n3)c(=O)[nH]2)cc(OC)c1OC	0	5	.	9	1	.
Cc1oc(-c2ccccc2Cl)nc1CN1CCCCC1c1cccnc1 (centres undefined)	0	-4	59*	0	-1	-1
CCn1c2ccccc2c2cc(NC(=O)c3cc(OC)cc(OC)c3)ccc21	-1	5	39	.	-1	0
COC(=O)c1c(NC(=O)COc2ccc(Cl)cc2)sc2c1CC(C)(C)NC2(C)C	0	-6	65*	137	-1	-7
COc1ccc(/C(N)=N/OC(=O)c2c(-c3ccccc3Cl)noc2C)cc1OC	0	2	57*	-4	-3	-5
CCCCNC(=O)NNc1nc(Cl)cc(C)c1C#N	4	-6	-5	-2	0	0
Cc1ccc(NC(=O)CCC(=O)NNS(=O)(=O)c2ccccc2)cc1C	0	-1	-24	-9	1	-2
CCOC(=O)c1[nH]c(C)c(C(=O)N2CCc3ccccc32)c1C	-1	5	9	56*	0	-3
CCN(c1ccccc1)S(=O)(=O)c1ccc(OC)c(NC(=O)CNCCc2ccccc2)c1	0	-9	58*	-8	-1	-6
CCOC(=O)N1CCC(NC(=O)c2ccc3c(c2)sc2nc(-c4cccc(OC)c4)cn23)CC1	.	.	45	.	.	.
C/C(Cn1cnc([N+](=O)[O-])n1)=N\NC(=O)c1ccccc1F	-3	1	75*	-22	1	0
O=C(NC1CCCCCCC1)C1CCN(c2nc3ccccc3o2)CC1	1	-1	13	.	2	-5
Cc1ccc(Sc2cc(NCCCO)c([N+](=O)[O-])c3nonc23)cc1	0	0	56*	2	1	3
O=C(Nc1ccc(Br)cc1)c1cc([N+](=O)[O-])cc([N+](=O)[O-])c1	-1	0	71*	18	0	-5
Cc1ccc(-n2c(SCC(=O)NCC3CCCO3)nc3n[nH]c(C)c3c2=N)cc1Cl (centres undefined)	3	3	-3	27	-2	-2
CC(C)(C)c1ccc(-c2nc3c(C#N)c(-c4ccc5c(c4)OCO5)ccn3n2)cc1	-1	13	64*	.	0	-3
O=C(Nc1cccnc1N1CCOCC1)c1cc2ccccc2oc1=O	0	-3	-8	-13	-2	4
c1cnc(N2CCN(Cc3c[nH]c4ccccc34)CC2)nc1	-3	-3	50	.	-4	-6
COc1ccc(/C=C2\SC(=S)N(CCCC(=O)Nc3cc(C)on3)C2=O)cc1OC	2	4	-11	.	0	1
CCCCOc1ccc(CN2CCCCC2)cc1	0	-4	59*	.	-1	2
SMILES	hiPSC survival	Rev-erbA mod	T cruzi repl	H9c2 TAG inh	PG9 binder	beta cell repl
CCOC(=O)c1nc(C(=O)NCc2ccc(C)cc2)nc2ccccc12	2	-6	.	2	1	0
Cc1ccc2cc(C3C(C#N)=C(N)Oc4c3ccc3cccnc43)c(=O)[nH]c2c1 (centres undefined)	12	0	-8	.	.	-6
CC(C)Nc1ccc(Nc2ccnc3cc4ccccc4cc23)cc1	-1	-11	58*	129	-14	-6
O=C(N/N=C/c1cc(Br)cc(Br)c1O)c1cccc(N2CCCC2=O)c1	3	-1	61*	10	1	-6
CCc1ccccc1OCC(=O)Nc1nc(-c2cccnc2)cs1	-1	1	78*	-7	0	-7
Cc1cc(Cl)n2nc(C)c(-c3ccc(Cl)cc3)c2n1	21*	-7	.	13	0	-7
O=C1C(Nc2ccccc2)=C/C(=N/S(=O)(=O)c2cccs2)c2ccccc21	-4	.	60*	.	.	.
COc1ccc(CCNC(=O)C(NC(=O)OCc2ccccc2)C(C)C)cc1OC (centres undefined)	0	-3	5	-2	2	-1
COc1cccc(CNCCc2c[nH]c3ccccc23)c1OCc1ccccc1	-1	-1	42	.	-1	-4
N#CCC(=O)N/N=C/c1cn(Cc2ccccc2C#N)c2ccccc12	2	1	-17	8	4	-1
O=C(N/N=C/c1ccc(-c2ccc([N+](=O)[O-])cc2)o1)C(O)c1ccccc1 (centres undefined)	2	1	3	5	-2	2
Cn1c(=O)cc(OCCCC(=O)Nc2cccc(Cl)c2)c2ccccc21	21*	7	.	35	0	.
NC(=O)[C@@H]1CC2(CC(c3cccc(NC(=O)CC(c4ccccc4)c4ccccc4)c3)=NO2)CN1C(=O)c1ccc(Cl)cc1 (some centres undefined)	5	3	57*	13	-1	-9
Cc1nc2c(-c3ccccc3)c[nH]n2c(=O)c1Cc1ccccc1	3	6	62*	6	-1	-6
COc1ccc(NC(=O)C(Cl)=C(Cl)Cl)cn1	-1	-4	-8	2	-1	-5
S=C(Nc1ccc(Nc2ccccc2)cc1)NC1CCCCCC1	-5	-2	55*	-14	-2	-6
COc1ccc(S(=O)(=O)NCCOc2ccccc2)cc1C	0	-3	-8	-3	-2	0
O=C(Nc1ccc(F)cc1)OCCN1C(=O)CCC12CCC(c1ccccc1)CC2 (centres undefined)	.	10	.	.	.	.
CC1(C)CC(=O)C=C(C#CC2(O)CCCCC2)C1	-5	2	.	56*	0	.
Clc1ccc(Nc2nc(-c3ccncc3)cs2)cc1	4	-15	57*	95	1	-1
Cc1nc(Nc2ccncc2)c2oc3ccccc3c2n1	0	-3	73*	.	-2	-2
Cc1ccc(-c2c[n+]3c(n2-c2ccccc2)CCC3)cc1	0	-4	55*	4	-1	-6
